Assay results collected from several papers.
Compare with care: the assays were run in different laboratories.
Target: Fibroblast growth factor receptor 4 (FGFR4, Homo sapiens, UniProt P22455)

The remaining binding of `Cn1cncc1[C@](O)(COc1ccc(C#N)cc1-c1ccc(OC(F)(F)F)cc1)c1ccc(C#N)cc1` is reported as 100% (cell-free assay; competition with immobilised ligand; 1 µM).
The remaining binding of `COc1ncccc1-c1cnn2ccc(N3CCN(C(=O)OC(C)C)CC3)nc12` is reported as 60% (binding; competition with immobilised ligand; 1 µM).
`Cn1cc(-c2cccc(N3CCc4c(sc5c4CC(C)(C)C5)C3=O)c2CO)cc(Nc2ccncn2)c1=O` gave an inhibition of -2% (enzyme activity; inhibitor; 1 µM).
The inhibition of `COc1cc(Nc2ncc(F)c(Nc3ccc4c(n3)NC(=O)C(C)(C)O4)n2)cc(OC)c1OC` is reported as 97% (binding; competition with immobilised ligand; 10 µM).
With `Cc1nn(C)cc1-c1nc2c(N3CCN(Cc4ccc(Cl)cc4)CC3)c(Cl)cnc2[nH]1` the remaining binding was 68% (binding; competition with immobilised ligand; 1 µM).
The remaining activity of `CC(C)(C)c1cc(C=C(C#N)C#N)cc(Br)c1O` is reported as 98% (enzyme activity; inhibitor; 0.5 µM).
`C#Cc1n[nH]c2c(-c3cn([C@@H](C)c4ccccc4)c(=O)[nH]c3=O)cc(F)cc12` gave an inhibition of 0% (enzyme activity; inhibitor; 0.1 µM).
`O=c1[nH]c2ccccc2n1C1CCN(Cc2ccc(-c3[nH]c4cc5ncnc5cc4nc3-c3ccccc3)cc2)CC1` has a remaining signal of 97.2% (cell-free assay; 0.5 µM).
With `C#Cc1n[nH]c2c(-c3cn([C@@H](C)c4ccccn4)c(=O)[nH]c3=O)cc(F)cc12` the inhibition was 7.2% (enzyme activity; inhibitor; 0.1 µM).
`Nc1ncc(-c2nc(N3CCOCC3)nc(N3CCOCC3)n2)c(C(F)F)n1` gave a remaining binding of 100% (cell-free assay; competition with immobilised ligand; 10 µM).
`Cn1cc(-c2cc(F)cc(N3CCn4c(cc5c4CCCC5)C3=O)c2CO)cc(Nc2ccc(N3CCN(C4COC4)CC3)cn2)c1=O` gave an inhibition of 2% (enzyme activity; inhibitor; 0.1 µM).
`COCc1c(-c2cc3cc(C)cc(OC)c3s2)c2c(N)ncnn2c1CN1CCNC(=O)C1` gave an inhibition of 99.9% (cell-free assay; competition with immobilised ligand; 1 µM).
With `N#CC1(c2ccccn2)CCN(Cc2cc(C(=O)O)c(=O)n3ccccc23)CC1` the remaining binding was 100% (cell-free assay; competition with immobilised ligand; 1 µM).
